Laboratory results reported in ChEMBL document CHEMBL5674875, “RUNX2 expression in thyroid and breast cancer requires the cooperation of three non-redundant enhancers under the control of BRD4 and c-JUN” (Nucleic Acids Res, 2017).
Active and inactive are the calls of the source. No cut-off for these calls is given here.

Experiments:
MDA-MB-231 [1] = test: Inhibition of c-MYC expression in human MDA-MB-231 cells at 0.25 to 1 uM after 6 to 24 hrs by qRT-PCR analysis; format: functional, cell-based; settings: dose 0.25-1 µM, time 6-24 hrs
How it was run: (§1)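 Cells in DMEM/10% FBS were treated with the indicated compound concentrations or DMSO mock. Total RNA was purified and reverse-transcribed, and transcript levels were measured by EvaGreen-based qRT-PCR.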

MCF7 [2] = test: Anti-proliferative activity against human MCF7 cells assessed as reduction in cell proliferation incubated for 72 hrs; format: functional, cell-based; settings: MCF7, 72 h
How it was run: (§2)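 Cells grown in DMEM with 10% fetal bovine serum at 37°C/5% CO2, then exposed to a series of compound concentrations or DMSO mock. Proliferation curves were recorded for each line.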

MCF7 [3] = test: Inhibition of c-MYC expression in human MCF7 cells at 0.25 to 1 uM after 6 to 24 hrs by qRT-PCR analysis; format: functional, cell-based; settings: dose 0.25-1 µM, time 6-24 hrs; how it was run: as §1
MDA-MB-231 [4] = test: Anti-proliferative activity against human MDA-MB-231 cells assessed as reduction in cell proliferation incubated for 72 hrs; format: functional, cell-based; settings: MDA-MB-231, 72 h; how it was run: as §2
[5] = target: Mediator of RNA polymerase II transcription subunit 1 (Homo sapiens) (UniProt Q15648); test: Inhibition of MED1 in human MDA-MB-231 cells assessed as reduction of […] binding to all active RUNX2 regulatory elements (ENH11,ENH13) at 1 uM by ChIP analysis; format: cell-based
How it was run: (§3)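 Cells were treated with 1 μM compound or DMSO mock, 24 h unless otherwise specified. ChIP used anti-MED1 antibody at the RUNX2 P2 promoter and active enhancer regions. An unrelated region upstream of P2 served as negative control. Enrichment is expressed as percentage of input.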

[6] = target: Mediator of RNA polymerase II transcription subunit 1 (Homo sapiens) (UniProt Q15648); test: Inhibition of MED1 in human BCPAP cells assessed as reduction of […] binding to all active RUNX2 regulatory elements (ENH11) at 1 uM by ChIP analysis; format: cell-based; how it was run: as §3
BCPAP [7] = test: Anti-proliferative activity against human BCPAP cells assessed as reduction in cell proliferation incubated for 72 hrs; format: functional, cell-based; how it was run: as §2
TPC1 [8] = test: Inhibition of c-MYC expression in human TPC1 cells at 0.25 to 1 uM after 6 to 24 hrs by qRT-PCR analysis; format: functional, cell-based; settings: dose 0.25-1 µM, time 6-24 hrs; how it was run: as §1
[9] = target: Mediator of RNA polymerase II transcription subunit 1 (Homo sapiens) (UniProt Q15648); test: Partial inhibition of MED1 in human MCF7 cells assessed as partial reduction of […] binding to all active RUNX2 regulatory elements (ENH3,ENH13) at 1 uM by ChIP analysis; format: cell-based; how it was run: as §3
[10] = target: Mediator of RNA polymerase II transcription subunit 1 (Homo sapiens) (UniProt Q15648); test: Inhibition of MED1 in human TPC1 cells assessed as reduction of […] binding to all active RUNX2 regulatory elements (ENH11,ENH13) at 1 uM by ChIP analysis; format: cell-based; how it was run: as §3
BCPAP [11] = test: Inhibition of c-MYC expression in human BCPAP cells at 0.25 to 1 uM after 6 to 24 hrs by qRT-PCR analysis; format: functional, cell-based; settings: dose 0.25-1 µM, time 6-24 hrs; how it was run: as §1
TPC1 [12] = test: Anti-proliferative activity against human TPC1 cells assessed as reduction in cell proliferation incubated for 72 hrs; format: functional, cell-based; settings: TPC1, 72 h; how it was run: as §2

Mediator of RNA polymerase II transcription subunit 1 (Homo sapiens), sequence (Q15648 whole entry): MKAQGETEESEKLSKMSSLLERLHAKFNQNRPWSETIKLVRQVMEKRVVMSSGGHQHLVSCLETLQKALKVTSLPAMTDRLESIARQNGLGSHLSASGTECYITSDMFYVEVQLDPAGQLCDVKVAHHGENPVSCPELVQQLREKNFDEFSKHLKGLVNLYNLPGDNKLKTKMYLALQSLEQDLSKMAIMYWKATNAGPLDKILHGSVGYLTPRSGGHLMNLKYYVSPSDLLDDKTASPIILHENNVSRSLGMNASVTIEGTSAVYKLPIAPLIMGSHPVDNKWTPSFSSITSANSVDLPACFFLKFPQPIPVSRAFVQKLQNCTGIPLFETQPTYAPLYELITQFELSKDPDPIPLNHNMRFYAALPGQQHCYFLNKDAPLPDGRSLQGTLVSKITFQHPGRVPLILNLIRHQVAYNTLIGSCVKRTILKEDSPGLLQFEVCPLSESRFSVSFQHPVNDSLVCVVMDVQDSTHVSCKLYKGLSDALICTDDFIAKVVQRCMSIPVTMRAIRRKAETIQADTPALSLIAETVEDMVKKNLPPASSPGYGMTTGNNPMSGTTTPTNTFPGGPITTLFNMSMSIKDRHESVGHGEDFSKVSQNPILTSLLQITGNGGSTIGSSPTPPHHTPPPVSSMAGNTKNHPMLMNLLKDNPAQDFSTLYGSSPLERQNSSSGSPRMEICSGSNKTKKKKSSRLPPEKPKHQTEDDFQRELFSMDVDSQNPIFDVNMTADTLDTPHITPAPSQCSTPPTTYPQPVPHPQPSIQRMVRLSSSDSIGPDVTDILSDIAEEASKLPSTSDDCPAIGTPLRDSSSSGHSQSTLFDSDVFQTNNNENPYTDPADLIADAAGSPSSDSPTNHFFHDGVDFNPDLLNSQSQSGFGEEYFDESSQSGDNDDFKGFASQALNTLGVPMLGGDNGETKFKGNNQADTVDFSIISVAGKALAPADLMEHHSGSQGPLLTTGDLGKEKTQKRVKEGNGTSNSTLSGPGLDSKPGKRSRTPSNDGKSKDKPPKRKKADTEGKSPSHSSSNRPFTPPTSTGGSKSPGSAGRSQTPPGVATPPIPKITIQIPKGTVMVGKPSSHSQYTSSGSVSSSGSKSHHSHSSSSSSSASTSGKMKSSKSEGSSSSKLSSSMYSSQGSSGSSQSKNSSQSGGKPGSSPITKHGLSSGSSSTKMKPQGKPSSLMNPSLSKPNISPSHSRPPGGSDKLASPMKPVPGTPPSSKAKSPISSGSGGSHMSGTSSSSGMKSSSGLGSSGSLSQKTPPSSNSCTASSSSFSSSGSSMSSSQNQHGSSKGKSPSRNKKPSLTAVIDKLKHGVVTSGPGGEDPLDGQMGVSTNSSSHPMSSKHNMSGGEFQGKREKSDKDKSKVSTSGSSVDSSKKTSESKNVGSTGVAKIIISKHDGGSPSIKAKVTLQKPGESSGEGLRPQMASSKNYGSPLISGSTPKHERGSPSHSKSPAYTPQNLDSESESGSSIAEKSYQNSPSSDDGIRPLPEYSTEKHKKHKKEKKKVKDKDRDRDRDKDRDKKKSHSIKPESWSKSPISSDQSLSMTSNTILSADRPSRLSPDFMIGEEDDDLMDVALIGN

## Cc1sc2c(c1C)C(c1ccc(Cl)cc1)=N[C@@H](CC(=O)OC(C)(C)C)c1nnc(C)n1-2
MDA-MB-231 [1]
  inhibition: inactive
MCF7 [2]
  IC50: 12000 nM
MCF7 [3]
  inhibition: inactive
MDA-MB-231 [4]
  IC50: 507 nM
[5]
  inhibition: Active
[6]
  inhibition: Active
BCPAP [7]
  IC50: 254 nM
TPC1 [8]
  inhibition: inactive
[9]
  inhibition: Active
[10]
  inhibition: Active
BCPAP [11]
  inhibition: inactive
TPC1 [12]
  IC50: 462 nM
